# Assay outcomes deposited in PubChem by The Scripps Research Institute Molecular Screening Center.
# Rows were chosen to be rich in hits. Some 2.5% of all compounds tested hit in one or more screens of this group.
# Fh CTSL1 inh = blocks F. hepatica cathepsin L1 in PFM18AAP counter-screen; recombinant F. hepatica cathepsin L1, Z-Leu-Arg-MCA fluorescence; inhibition, % at 5.96 µM; 300,000 tested, 0.49% active; AID 1906;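 active = inhibition above the mean of all tested compounds plus 3 SD, set per screening campaign, cut at about 17% in these data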;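 also: 0% = plate median of test compound wells and 100% = 1 µM Z-Phe-Ala-diazomethylketone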
# PAD4 inh = PAD4 (human) enzyme inhibition; 330,000 tested, 0.41% active; Q9UM07; inhibition, % at 6.36 µM; recombinant PAD4, RCA probe fluorescence polarization;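 active = percent inhibition above a cutoff equal to the mean of all tested compounds plus 3 SD, cut at about 15% in these data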;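 also: 0% = PAD4 with RCA probe and DMSO and 100% = probe without PAD4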
# PRMT1 inh = PRMT1 (human) inhibition, primary screen; Q99873; recombinant PRMT1, activity-based probe fluorescence polarization; inhibition, % at 2.79 µM; 370,000 tested, 1.3% active; AID 652257;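 active = inhibition above about 21% made by adding two undisclosed values, limit read from the data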
# GSTO1 inh = counter-screen for RBBP9 inhibitors: inhibitors of human GSTO1; recombinant GSTO1, activity-based probe fluorescence polarization; inhibition, % at 5.96 µM; 300,000 tested, 1.1% active; AID 1974;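 active = inhibition above the campaign mean inhibition plus 3 SD, cut at about 35% in these data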;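 also: 0% = GSTO1-1 with DMSO and 100% = wells lacking GSTO1-1 enzyme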
# TDP2 inh = blocks human TDP2 phosphodiesterase activity; O95551; recombinant TDP2, T5PNP hydrolysis, p-nitrophenol absorbance 415 nm; inhibition, % at 12.8 µM; 370,000 tested, 0.34% active; AID 720702;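 active = inhibition above the mean of all tested compounds plus 3 SD, set per campaign, cut at about 25% in these data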;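 also: 0% = DMSO with enzyme and 100% = buffer with substrate but no TDP2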
# Target sequence (O95551 whole entry, looked up): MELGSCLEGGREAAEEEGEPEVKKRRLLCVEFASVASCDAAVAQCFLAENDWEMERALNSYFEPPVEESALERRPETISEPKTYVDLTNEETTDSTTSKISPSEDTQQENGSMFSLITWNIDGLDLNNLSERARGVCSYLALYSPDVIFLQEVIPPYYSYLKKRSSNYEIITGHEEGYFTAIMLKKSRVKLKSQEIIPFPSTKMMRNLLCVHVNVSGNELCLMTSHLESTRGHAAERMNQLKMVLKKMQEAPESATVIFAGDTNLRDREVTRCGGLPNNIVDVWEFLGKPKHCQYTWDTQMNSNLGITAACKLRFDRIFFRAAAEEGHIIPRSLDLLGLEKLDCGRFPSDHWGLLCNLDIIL
#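 System: recombinant human TDP2 / Amount: 120 nM TDP2 per well / Also added: 5 mM T5PNP chromogenic substrate / Doses: 12.8 µM single point, 1% DMSO / Incubation: 2 h at 37 °C / Detection: p-Nitrophenol epi absorbance / Evaluation: % inhibition relative to enzyme-containing and enzyme-free wells / Repeats: singlicate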
# * hit, by the source's call; . = not tested or not shown.
SMILES,Fh CTSL1 inh,PAD4 inh,PRMT1 inh,GSTO1 inh,TDP2 inh
O=C(CCCN1C(=O)C2CCCCN2C1=O)N1CCN(c2ccc([N+](=O)[O-])cc2)CC1 (stereo unspecified),20*,-2,0,1,3
COC(=O)CSc1nnc(-c2ccc(NS(=O)(=O)c3ccc(C)c(C)c3)cc2)o1,.,.,0,.,5
Cc1ccc(C)c(NC(=O)CSc2nnc([C@@H](N)Cc3ccccc3)o2)c1,18*,5,6,5,13
O=C(N/N=C/c1ccc(O)c(O)c1)N/N=C/c1ccc(O)c(O)c1,.,.,24*,.,-7
O=C(Cn1c(=O)n(Cc2ccco2)c(=O)c2c3c(sc21)CCCCC3)Nc1ccccc1,-2,1,24*,6,-20
Cc1c(NC(=O)CN2CCN(c3ccc(O)cc3)CC2)c(=O)n(-c2ccccc2)n1C,10,0,23*,16,1
O=C1Nc2cc(C(=O)N3CCN(c4ccccc4F)CC3)ccc2NC1CSCc1ccccc1F (stereo unspecified),-2,-43,.,-27,.
Cc1ccccc1Cn1nnc2c1C(=O)c1ccccc1C2=O,25*,-9,-3,38*,6
O=S(=O)([O-])CCC[n+]1ccc(Oc2ccccc2)cc1,.,.,-4,.,17
O=C(CSC1=NCCS1)Nc1ccc(F)cc1,3,-1,3,-11,-6
O=C1/C(=C/c2cccnc2)SC(=S)N1NS(=O)(=O)c1ccccc1,2,5,23*,11,-4
O=C(OCC#CCSc1nnc(-c2cccc3ccccc23)o1)C1CCC1,.,.,1,.,-13
CCn1c(NCc2ccc(OC)cc2)nc2ccccc21,-2,-5,-1,-3,-2
C=CCOC(=O)N[C@@H](c1coc2ccccc2c1=O)[C@@H](C)/C=C/CC(=O)OC,.,.,-1,.,-6
COc1ccc(S[C@]2(C(=O)N3CCN(c4ncccn4)CC3)CC(=O)N(C(=O)c3ccccc3)[C@@H]2c2ccc(OC)cc2)cc1,.,.,24*,.,1
O=C(COC(=O)c1ccc([N+](=O)[O-])o1)c1ccccc1,-5,-5,-1,7,10
N#Cc1c(Nc2ccccc2Cl)s[nH]c1=O,3,-2,23*,-7,8
Cc1ccc(S(=O)(=O)N2CCCC2C(c2ccccc2O)c2cn(C)c3ccccc23)cc1 (stereo unspecified),.,.,2,.,5
CCc1cccc(C)c1NC(=O)c1cccc(N(C)C)c1,0,-6,23*,-9,-1
COC1=C[C@H](C(=O)NCCOC(C)=O)[C@H](C)[C@@H](c2ccccc2)CC1=O,.,.,3,.,6
CC(=O)c1ccc(NC(=O)CSc2nnc(-c3ccco3)c(-c3ccco3)n2)cc1,8,-4,73*,35*,7
CCc1cccc(NS(=O)(=O)c2ccc3c(c2)NC(=O)CO3)c1,4,-2,-1,37*,-7
CC(=O)Nc1ccc(C(=O)NCC2(N3CCCCC3)CCCCC2)cc1,21*,1,-1,-2,-4
O=c1c2ccccc2nc(SCc2ccccc2)n1Cc1ccco1,2,-4,3,-12,7
Clc1cccc(Cc2c(-c3cccc(Cl)c3)nc3c4ccccc4ccn23)c1,.,.,2,.,10
SMILES,Fh CTSL1 inh,PAD4 inh,PRMT1 inh,GSTO1 inh,TDP2 inh
CCOC(=O)C1=C(C)OC(N)=C(C#N)C1c1ccoc1 (stereo unspecified),-1,0,1,12,15
CCOC(=O)N/N=C/c1ccccc1F,3,3,-1,-2,-3
CCN1CCCC1CNC(=O)c1ccc2c(c1)N(Cc1ccccc1F)C(=O)c1ccccc1S2(=O)=O (stereo unspecified),52*,1,7,-2,-4
Cc1cc(C(=O)NCc2ccco2)on1,0,1,24*,-3,-6
S=c1[nH]nc(-c2cc3c(s2)-c2ccccc2CC3)o1,7,5,22*,-23,6
CC(C)N1Cc2nnn(Cc3ccccc3)c2-c2cc(N3CCCC3)ccc2S1(=O)=O,.,.,-1,.,1
Cc1nc2sc(C(c3ccco3)N3CCN(C(c4ccccc4)c4ccccc4)CC3)c(O)n2n1 (stereo unspecified),1,-1,24*,2,13
[C-]#[N+][C@]12C(=O)[C@H](C=C(Cl)[C@@]1(C)C=C)C(C)(C)[C@H]1C(=O)N(C)c3cccc2c31,.,.,-1,.,-9
